The list is not random: actives were taken first. Their share in the collection is about 2.1%.
Statin myotox sup: protects C2C12 myotubes from simvastatin toxicity; hit rate 0.78% among 330,000; ATP luminescence, 48 h; scaled: DMSO 0, geranylgeraniol control 100; rescue of ATP level, % at 7.49 µM;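 active = mean ATP rescue above about 67%, or every replicate alone reaching that limit, limit read from the data, passing the limit was not always enough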;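 also: myotubes were challenged with 10 µM simvastatin during compound exposure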
XiGFP reactiv: reactivates the inactive X chromosome in mouse fibroblasts; hit rate 0.055% among 360,000; XiGFP mouse fibroblasts, % GFP-positive cells imaging, 3 d; cells co-treated with 5-aza-dC sensitizer; scaled so ellipticine positive control = 100%; activation, % at 7.58 µM; AID 743238;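 active = mean normalized replicate activation at least 10% and every replicate at or above 10%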;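 also: 0% = median of on-plate neutral control wells and 100% = ellipticine 6 µM median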
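Assay system: SV40-immortalized XiGFP fibroblast cells, line 68-5-11; buffer or medium: DMEM plus 5-aza-dC sensitizer; compound: one concentration, pinned; timing: compounds 3 days, fix/stain 15 min at room temperature; benchmarks: positive control ellipticine, 6 µM final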
DENV2 CPE: inhibitors of DENV2 cytopathic effect | AID 651640 | DENV2-infected cells, cytopathic effect rescue, plate reader | CPE inhibition, % at 9.99 µM | hit rate 1.7% among 350,000; in the data active = CPE inhibition above about 20%, passing the limit was not always enough; tested in BHK-21 cells;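 also: 0% = median of neutral control wells and 100% = median of positive control wells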
Cneo AK release: causes C. neoformans cell lysis | adenylate kinase release luminescence, 4 h; normalised: neutral wells 0, clomiphene wells 100 | lysis activity, % at 15 µM | hit rate 0.2% among 360,000;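 active = mean lysis activity across replicates of at least 80%, whatever share of replicates individually reach that level; inactive = mean lysis activity below 80%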
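Signal: Adenylate kinase release luminescence | Assay system: Log-phase Cryptococcus neoformans yeast cells | Input: Cells at 5 × 10^6 per mL | Buffer or medium: Fresh YPD growth medium | Compound: Single dose | Schedule: Static 4 h at 37 °C with compound, 1 h detection | Controls: Clomiphene | Read-out: Luminescence rise reflecting yeast cell lysis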
* = called active by the depositor; . = no result given.

SMILES	Statin myotox sup	XiGFP reactiv	DENV2 CPE	Cneo AK release
CCC(C)Sc1nc2c(c(=O)[nH]c(=O)n2C)n1Cc1ccc(Cl)cc1 (stereo not given)	130*	.	.	-4
C[C@@H]1CCCCO[C@H](CN(C)C(=O)Nc2ccc(F)cc2)[C@@H](C)CN([C@H](C)CO)C(=O)c2cc(NC(=O)Nc3ccc4c(c3)OCO4)ccc2O1	-26	-1	9	0
O=C(C[C@H]1C=C[C@@H](NC(=O)C2CCC2)[C@@H](CO)O1)Nc1nccs1	4	-1	-4	-3
O=C(CCS(=O)(=O)c1ccccc1)NC1CCCCC1	.	0	-2	0
O=C(Nc1ccccc1)N1CCCCN2[C@H](C1)[C@H](c1ccc(C#CC3CC3)cc1)[C@@H]2CO	.	0	-5	108*
Cc1ccsc1C1Nc2ccc3ncccc3c2C2=C1C(=O)CCC2 (stereo not given)	79*	.	.	-2
COc1ccc(NC(=O)N(C)C[C@@H]2Oc3ccc(NC(=O)c4ccncc4)cc3CC(=O)N([C@@H](C)CO)C[C@@H]2C)cc1	9	0	28*	-4
O=C1CN(S(=O)(=O)c2cccc(F)c2)C[C@@H]2[C@@H](c3ccc(C4=CCCC4)cc3)[C@H](CO)N12	.	0	-4	.
CCSc1nc2c(c(=O)[nH]c(=O)n2C)n1C	-3	.	.	0
CO[C@H]1CN(C)C(=O)c2ccc(NC(=O)C3CCCC3)cc2OC[C@@H](C)N(CCC(F)(F)F)C[C@H]1C	10	0	2	2
O=C(CSc1nc2c(cnn2-c2ccccc2)c(=O)[nH]1)N1CCOCC1	142*	.	.	-1
O=C(Nc1ccc(F)cc1)OCCN1CCN(Cc2ccccc2)CCC1=O	-3	0	.	-8
Cc1ccc(S(=O)(=O)N(C)Cc2ccc(-c3nnco3)cc2)cc1	108*	.	.	0
C[C@@H]1CN([C@@H](C)CO)C(=O)c2cc(C3=CCCC3)cnc2O[C@H]1CN(C)C(=O)Nc1ccccc1	.	-1	4	.
CO[C@H]1CC[C@@H]2CCN(C)C(=O)[C@@H](C)N(C)C(=O)c3cc(C#N)ccc3OC[C@H]1O2	-17	0	.	.
O=C(c1ccc(Cl)cc1)N1CCc2c([nH]c3ccccc23)C1C(F)(F)F (stereo not given)	.	0	26*	1
Cc1noc(C)c1S(=O)(=O)Nc1ccc2c(c1)C(=O)N([C@@H](C)CO)C[C@@H](C)[C@H](CN(C)S(=O)(=O)c1cn(C)cn1)OCCCC[C@@H](C)O2	.	0	37*	2
[N-]=[N+]=NCc1ccccc1C[C@]1(C(N)=O)N=C(c2ccc(OCCCO)cc2)O[C@H]1c1ccccc1	.	.	25*	2
C[C@H]1CN([C@@H](C)CO)S(=O)(=O)c2ccc(C3=CCCC3)cc2O[C@@H]1CN(C)C(=O)CC1CC1	4	0	70*	45
Cc1ccc(S(=O)(=O)Nc2ccc3c(c2)C(=O)N([C@@H](C)CO)C[C@@H](C)[C@@H](CN(C)S(=O)(=O)c2cccs2)O3)cc1	0	0	-2	-1
O=C(NCCN1CCCCC1)[C@H]1[C@H](CO)[C@H]2Cn3c(cccc3=O)[C@H]2N1Cc1ccccn1	6	0	3	-3
Cc1ccc(C(=O)NNC(=O)CSc2nnc(CNc3ccc(F)cc3)n2C)cc1	.	0	17	.
COC(=O)c1ccc(Cn2cc(C(F)(F)F)ccc2=O)cc1	.	0	1	.
C[C@@H]1CN([C@@H](C)CO)C(=O)c2cc(NC(=O)CCCN(C)C)ccc2O[C@@H]1CN(C)C(=O)Nc1ccc2c(c1)OCO2	.	-1	-12	.
COc1ccc2c3c(n(C)c2c1)[C@H](CO)N(C(=O)C1CCC1)CC31CN(C(=O)CN(C)C)C1	.	0	-3	.
SMILES	Statin myotox sup	XiGFP reactiv	DENV2 CPE	Cneo AK release
CC(=O)N(C)C[C@H]1OCc2ccccc2-c2ccccc2C(=O)N([C@H](C)CO)C[C@@H]1C	.	0	.	.
CC(C)CC#Cc1cnc2c(c1)C(=O)N([C@@H](C)CO)C[C@@H](C)[C@H](CN(C)C(=O)C1CCOCC1)O2	9	0	-3	3
O=C(O)CSc1nc(-c2ccccc2)nc2c1oc1ccccc12	120*	.	.	-6
CC(OC(=O)C1CC(=O)N(Cc2ccco2)C1)C(=O)Nc1cccc(C#N)c1 (stereo not given)	6	0	21*	-11
Cc1ccc(C(C#N)c2ccc(Cl)nn2)cc1 (stereo not given)	.	0	3	.
O=C(NCCN1CCCCC1)[C@@H]1N[C@@H]2c3ccc(-c4ccc(F)cc4)c(=O)n3C[C@@H]2[C@H]1CO	-1	0	7	0
COc1ccc(CNC(=O)c2c(O)c3cccc4c3n(c2=O)CCC4)cc1OC	79*	.	.	-1
COc1ccc(CN(C)C[C@@H]2Oc3ccc(NS(C)(=O)=O)cc3CC(=O)N([C@H](C)CO)C[C@H]2C)cc1	15	-1	-4	97*

Screening data: PubChem, Broad Institute
